Screens from PubChem BioAssay.
JMJD2C inh – human JMJD2C demethylase inhibition. Q9H3R0. GST-JMJD2C(1-420) H3K9me3 demethylation, DELFIA europium. inhibition, % at 2.35 µM. 330,000 compounds, 0.069% hits;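 active = more than half of a compound's replicate wells show inhibition beyond 50%, single wells judged on their own value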;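 note: signal counts dimethyl H3K9 product captured on neutravidin plate; 0% = median of DMSO wells and 100% = 0.3 times that DMSO median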
SIAE inh – human SIAE inhibition, primary screen | Q9HAT2 | SIAE FP-Rh probe binding, fluorescence polarization | inhibition, % at 9.66 µM | 370,000 compounds, 0.69% hits;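 active = inhibition above a cutoff: mean of compounds within the control limits plus 3 SD of those, cut at about 17% in these data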;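 note: 0% = plate median of compound wells and 100% = probe without SIAE protein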
ABHD4 inh – ABHD4 (mouse) inhibition, primary FP screen. purified mABHD4, FP-Rh probe fluorescence polarization. 370,000 compounds, 0.54% hits. inhibition, % at 8.92 µM;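 active = inhibition exceeding the mean over every tested compound plus 3 SD, cut at about 30% in these data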;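 note: 0% = plate median of compound wells and 100% = S159A mutant with DMSO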
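Assay system: wild-type mouse ABHD4 protein; compound: single nominal dose of 8.92 µM, 0.89% DMSO final; schedule: 45 min + 60 min at 25 °C; measured by: FP readout, ex 525 nm / em 598 nm; evaluation: % inhibition of FP-Rh probe binding versus controls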
PRMT1 FP inh – blocks human protein arginine methyltransferase 1; 370,000 compounds, 1.3% hits; inhibition, % at 2.79 µM; recombinant PRMT1, activity-based probe fluorescence polarization; Q99873;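 active = inhibition above about 21% made by adding two undisclosed values, limit read from the data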
HTRA1 inh – HTRA1 (human) protease inhibition. Q92743. recombinant HTRA1, FP-rhodamine activity-based probe, fluorescence polarization. 340,000 compounds, 0.5% hits. inhibition, % at 5.96 µM; in the data active = inhibition above about 36%;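 note: 0% = enzyme with DMSO and 100% = wells lacking enzyme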
Target sequence (Q92743 whole entry, looked up): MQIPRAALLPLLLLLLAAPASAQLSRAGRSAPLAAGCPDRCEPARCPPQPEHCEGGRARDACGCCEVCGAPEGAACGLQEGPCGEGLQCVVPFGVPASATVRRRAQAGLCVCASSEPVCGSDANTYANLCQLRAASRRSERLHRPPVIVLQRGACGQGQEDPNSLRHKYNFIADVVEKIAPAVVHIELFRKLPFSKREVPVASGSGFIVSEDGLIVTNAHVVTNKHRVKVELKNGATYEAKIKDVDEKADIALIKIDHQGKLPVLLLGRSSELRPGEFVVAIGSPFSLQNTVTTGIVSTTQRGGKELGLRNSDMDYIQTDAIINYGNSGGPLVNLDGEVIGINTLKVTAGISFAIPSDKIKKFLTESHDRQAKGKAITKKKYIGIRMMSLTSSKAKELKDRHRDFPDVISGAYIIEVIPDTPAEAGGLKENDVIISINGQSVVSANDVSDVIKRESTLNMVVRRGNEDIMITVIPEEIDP
HTRA1 inh conf – confirmation of human HTRA1 inhibitors. recombinant HTRA1, FP-rhodamine activity-based probe, fluorescence polarization. AID 540248. shares compounds with HTRA1 inh. inhibition, % at 5.96 µM. 1,600 compounds, 66% hits;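 active = mean inhibition over three repeats above a set limit taken from the earlier primary screen, cut at about 37% in these data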;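 note: 0% = HTRA1 with DMSO and 100% = wells lacking HTRA1; inhibitors block probe binding so polarization drops and inhibition rises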
Numbers without * were called inactive; u = inconclusive; x = no result shown. The list is not random: actives were taken first. Their share in the collection is about 2.4%.

SMILES	JMJD2C inh	SIAE inh	ABHD4 inh	PRMT1 FP inh	HTRA1 inh	HTRA1 inh conf
O=C(NC(=S)NNC(=O)c1ccccc1O)c1cccs1	-2	16	12	-2	56*	54*
CC(C)C[C@H](NC(C)(C)C(=O)NC1CCCCC1)C(=O)NCCc1c[nH]c2ccccc12	x	5	3	2	x	x
CCN(C(=O)c1c([N+](=O)[O-])cnn1C)c1ccccc1	x	0	-3	0	37*	32
O=[N+]([O-])c1ccc(NC(c2ccccc2)c2ccc3cccnc3c2O)cc1 (stereo not drawn)	x	6	7	3	36*	40*
CN1c2ccccc2N(C)C1(C)c1cccc2ccccc12	4	6	10	19	47*	-2
COC(=O)c1ccc(CN2C(=O)c3ccccc3S2(=O)=O)cc1	-2	-1	-15	0	-8	x
CCc1cc2c(=O)c(-c3nc4ccccc4n3C)c(COCC(=O)O)oc2cc1OC(=O)C(C)(C)C	13	-2	2	-1	48*	15
CC(C)(C)c1cc(C(=O)N/N=C/c2ccccc2O)n(-c2ccccc2)n1	7	-5	-1	5	37*	51*
c1coc(-c2nc3ccccc3nc2-c2ccco2)c1	-1	25*	62*	42*	52*	10
COc1cc(C)ccc1C(=O)N1CCC(Oc2cccnc2)CC1	x	4	8	1	x	x
c1ccc(-c2nc3c([nH]2)CCc2nonc2-3)cc1	-21	-3	-1	-3	6	x
COc1c(Br)cc(/C=N/n2c(-c3ccccc3)n[nH]c2=S)c(O)c1Br	-21	7	25	10	74*	30
CC(C(=O)OCC(=O)c1ccc([N+](=O)[O-])cc1)N1C(=O)C2C3CCC(C3)C2C1=O (stereo not drawn)	-7	-1	3	11	-1	x
COc1cccc2c(N/N=C/c3ccc(O)c(O)c3)cc(C)nc12	-11	-3	15	3	47*	77*
COc1ccc(/C=C2\SC(c3ccc(C)cc3)=NC2=O)cc1OC	-9	-10	4	19	-14	x
O=C1NC[C@@H](CCCCN2CCN(CCc3ccccc3)C(=O)C2=O)N(CCC2CCCCC2)C1=O	x	4	5	-10	x	x
Cc1nc(Nc2ncc(C(=O)Nc3c(C)cccc3Cl)s2)cc(N2CCN(CCO)CC2)n1	x	-3	-9	-7	x	x
COC(=O)C1=C(C)N(Cc2cccc(C(F)(F)F)c2)C(=NCc2ccc(OC)cc2)NC1c1cccc(Cl)c1 (stereo not drawn)	x	3	27	1	x	x
Cc1cccc2sc(NNC(=O)c3ccc(S(=O)(=O)N4CCc5ccccc5C4)cc3)nc12	-2	13	5	-5	45*	33
O=S(=O)(c1ccc(S(=O)(=O)N2CCCC2)cc1)N1CCCCC1	12	x	x	x	x	x
O=C1N(Cc2ccccc2)c2ccccc2OC1(F)F	x	1	-2	3	x	x
CC(=O)c1cccc(NC(=O)C(C)OC(=O)CCN=C2NS(=O)(=O)c3ccccc32)c1 (stereo not drawn)	35	-2	6	2	90*	4
COc1ccc(CC(=O)Nc2sc3c(c2C(N)=O)CCCC3)cc1	-5	4	-1	-3	-18	x
CC(C)[C@@H]1NC(=O)[C@@H]2CSCCS(=O)(=O)N2C1=O	x	2	6	-1	x	x
CC(=O)Nc1c(-c2ccc(F)cc2)nc2ncccn12	x	3	-5	1	x	x
SMILES	JMJD2C inh	SIAE inh	ABHD4 inh	PRMT1 FP inh	HTRA1 inh	HTRA1 inh conf
Cc1ccccc1C1CC(=O)c2ccccc2C1C (stereo not drawn)	x	-6	-8	3	-13	x
Cc1ccccc1C(C)NS(=O)(=O)c1ccc2c(c1)OCCO2 (stereo not drawn)	-5	-3	1	-1	40*	34
CS(=O)(=O)N[C@@H]1C[C@@H]2O[C@H](CO)CC[C@@H]2O[C@@H]1CCc1ccc(-c2ccccc2F)cc1	x	1	-1	-3	x	x
Cc1ccc(Nc2c([N+](=O)[O-])ccc3c2=NC2(CCCCC2)N=3)cc1	9	17	15	5	37*	75*
Oc1c(Br)cc(Br)c2cccnc12	x	27*	28	0	58*	59*
COc1ccc(-c2cnnc(N/N=C/c3ccc(O)c(O)c3)n2)cc1	u	5	21	6	60*	78*
NS(=O)(=O)c1ccc(N=Nc2ccc(O)c3ncccc23)cc1	11	5	13	7	52*	37*
CC[C@H](C)/C=C/C1=CC2=C(Cl)C(=O)[C@@]3(C)OC(=O)C(C(=O)[C@H](C)[C@@H](C)O)=C3C2=CO1	4	x	x	x	54*	68*
CCN(CC)C(=O)c1ccc(-c2nnc(Nc3ccc(O)cc3)c3ccccc23)cc1	2	4	-5	1	41*	25
CCCC1CCC2(CC1)CCC2OC(=O)Nc1cccc(C(F)(F)F)c1 (stereo not drawn)	x	-2	-16	2	x	x
O=c1[nH]c2c(s1)C(c1ccc(O)cc1)C1C3CCC(C3)C1S2 (stereo not drawn)	-3	3	-12	4	-64	x
COc1ccc2c(c1)-c1c(ssc1=S)C(C)(C)N2	6	7	23	10	38*	37*
Cc1ccccc1-c1ccc(Nc2ccc(N3CCOCC3)cc2)nn1	4	x	x	x	45*	54*
O=C(N/N=C/c1ccc([N+](=O)[O-])o1)c1sc2ccccc2c1Cl	15	-1	27	15	52*	55*
COc1cccc2nc3cc(C)c(C)cc3nc12	0	11	28	7	48*	6
Cc1cccc2sc(NC(=O)c3cccc(S(=O)(=O)N4CCc5ccccc54)c3)nc12	17	1	0	-5	0	x
O=C(NCCNc1ccc([N+](=O)[O-])cc1C(F)(F)F)c1cccc(F)c1	-2	4	-4	2	-13	x
CC(=O)Nc1ccc(NC(=O)CSc2nncn2C)cc1	-1	-6	2	-3	4	x
C[C@]12CCC[C@H](O1)c1c(cc3c(c1O)C(=O)c1c(O)cc(O)cc1C3=O)O2	1	-18	2	1	37*	62*
O=C(N/N=C/c1sc(N2CCOCC2)nc1-c1ccccc1)c1cccc(S(=O)(=O)N2CCCC2)c1	-2	14	1	-4	46*	63*
CCOc1ccc(/C=C2\SC(=S)NC2=O)cc1OC	-5	-25	-7	-2	-6	x
Cc1cc(C)c2nc(NNC(=O)c3ccc(S(=O)(=O)N4CCCCC4)cc3)sc2c1	6	10	15	1	49*	24
Oc1ccc(N=Nc2c(O)ccc3ccccc23)cc1	9	13	19	4	63*	43*
